Assay outcomes from PubChem.
APJ antagonist: blocks the human apelin receptor APJ; P35414; CHO-K1 APJ beta-arrestin complementation, luminescence; inhibition, % at 20 µM; 0.32% of 330,000 active; AID 2521;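 active = inhibition above about 40% at 20 µM, limit read from the data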;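 note: cells challenged with 10 nM apelin-13 agonist together with compound; plate controls were apelin-13 plus DMSO wells for no effect and DMSO wells lacking apelin-13 for full effect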
EBI2 block: EBI2 (human) antagonism; P32249; EBI2 beta-arrestin recruitment, luminescence, 7a,25-OHC stimulated; inhibition, % at 5 µM; 0.81% of 360,000 active; in the data active = inhibition above about 38%;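 note: enzyme fragment complementation signal reports receptor beta-arrestin coupling in cells; 0% = agonist plus DMSO wells and 100% = wells without agonist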
APJ ag: agonists of human APJ apelin receptor. P35414. CHO-K1 APJ PathHunter beta-arrestin, luminescence; 0% DMSO wells, 100% apelin. activation, % at 20 µM. 0.11% of 330,000 active. AID 2520;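 active = activation more than six SD over the plate average, tested at 20 µM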;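 note: 0% = DMSO alone and 100% = apelin-13 at 10 nM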
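assay system = CHO-K1 APJ beta-arrestin complementation cell line | input = cell density 1000 per well | dosing = compound 20 µM once, DMSO 1% | timing = compound 90 min 25 °C, reagent 1 h | measured by = luminescence from split beta-galactosidase complementation, Galacton Star/Emerald II substrate | read-out basis = APJ agonist activity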
GAA850 FXN act: frataxin GAA850 promoter activation. HEK293 lucGAA850 FXN promoter luciferase reporter, 24 h; percent of 10 µM SAHA response. activation, % at 6 µM. 0.56% of 360,000 active;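 active = activation above the average of all compounds screened plus 3 SD, cutoff fixed separately per campaign, cut at about 7.5% in these data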;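 note: 0% = DMSO wells and 100% = 10 µM SAHA wells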
CCR6 antag: CCR6 (human) receptor antagonism. P51684. CHO-K1 CCR6 PathHunter beta-arrestin, luminescence, CCL20-stimulated. inhibition, % at 20 µM. 0.49% of 340,000 active;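 active = compounds whose inhibition of the agonist-driven luminescence signal at 20 µM reaches about 50%, limit read from the data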;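 note: cells stimulated with CCL20 at 14 nM final; plate controls were DMSO with CCL20 for no effect and DMSO without agonist for full effect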
Target sequence (P51684 whole entry, looked up): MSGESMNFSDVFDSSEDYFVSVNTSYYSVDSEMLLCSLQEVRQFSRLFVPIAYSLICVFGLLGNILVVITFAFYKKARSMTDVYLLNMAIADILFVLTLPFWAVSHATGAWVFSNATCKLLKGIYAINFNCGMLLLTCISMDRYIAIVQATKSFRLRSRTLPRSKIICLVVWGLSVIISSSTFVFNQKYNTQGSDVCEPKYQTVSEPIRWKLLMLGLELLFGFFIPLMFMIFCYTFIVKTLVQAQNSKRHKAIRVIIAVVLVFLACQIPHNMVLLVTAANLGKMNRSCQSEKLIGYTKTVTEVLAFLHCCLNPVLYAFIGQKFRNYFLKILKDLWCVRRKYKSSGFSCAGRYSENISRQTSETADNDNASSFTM
CXCR6 block: CXCR6 (human) receptor inhibition; CHO-K1 PathHunter CXCR6 beta-arrestin, luminescence; inhibition, % at 20 µM; 0.36% of 360,000 active; AID 602244; in the data active = inhibition above about 34%, passing the limit was not always enough;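 note: antagonist mode with CXCL16 agonist at 10 nM final; 0% = 10 nM CXCL16 with DMSO and 100% = unstimulated wells without agonist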
GAA30 counter: activates GAA30 frataxin promoter, counter-screen for GAA850 activators | shares compounds with GAA850 FXN act | HEK293 lucGAA30 FXN promoter luciferase, 24 h; DMSO = 0%, 5 µM ipriflavone = 100% | activation, % at 6 µM | 66% of 1,900 active | AID 588350;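 active = mean activation above the mean of solvent-only control wells plus 3 SD, cut at about 22% in these data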;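 note: counterscreen of GAA850 promoter hits where activity marks nonselective or luminescence artifacts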
FXN GAA850 conf: confirmation of GAA850 frataxin (FXN) promoter activators; shares compounds with GAA850 FXN act; HEK293 lucGAA850 FXN promoter luciferase reporter, 24 h; 100% = activation by SAHA; activation, % at 6 µM; 86% of 1,900 active; AID 588351;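 active = mean activation above a set limit taken from the primary screen, cut at about 8% in these data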;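 note: 0% = DMSO wells and 100% = 10 µM SAHA wells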
* hit, by the source's call; . = no result given. The list is not random: actives were taken first. Their share in the collection is about 2%.

SMILES	APJ antagonist	EBI2 block	APJ ag	GAA850 FXN act	CCR6 antag	CXCR6 block	GAA30 counter	FXN GAA850 conf
O=C(Nc1ccccc1O)c1csc2c1CCCC2	-21	25	-1	11*	1	-6	119*	44*
Cc1ccc(OCCNC(=O)c2ccccc2SCC(=O)N2CCCC2)cc1	10	-10	-2	0	13	-4	.	.
COc1ccc2c(CC(=O)Nc3ncc(C)s3)coc2c1	21	13	0	8.7*	1	3	91*	55*
COc1ccc(N2C(=O)C3CCCN3C2c2ccc(Cl)cc2)cc1 (centres undefined)	14	-8	-1	1	2	6	.	.
CNc1nc(NCCOc2ccccc2Cl)c2sccc2n1	.	-6	.	9.0*	.	-12	24*	11*
O=C(Nc1ncccc1O)c1ccc(S(=O)(=O)Nc2ccccc2)cc1	-31	-24	2	20*	-10	-29	52*	47*
Cc1ccc(CNC(=O)c2cc3c(s2)CS(=O)(=O)C3)cc1	30	6	-3	2	3	-7	.	.
COc1ccc(Cn2nnnc2C(c2cc3cc(C)cc(C)c3[nH]c2=O)N2CCOCC2)cc1 (centres undefined)	2	-14	-3	8.1*	-17	4	11	7
CCOC(=O)C1=C(C)NC(=O)NC1c1ccc(OC(=O)c2ccco2)cc1 (centres undefined)	0	-27	-1	-1	-20	13	.	.
COCCNC(=S)N/N=C(\C)c1ccc(Cl)c(Cl)c1	11	2	-4	3	15	1	.	.
Cc1ccc(NC(=O)CC2(CC(=O)O)CCCC2)c(C)c1	14	-8	1	1	7	-4	.	.
Cc1cc(C)c2nc(SCC(=O)Nc3ccccc3N3CCOCC3)c(C#N)cc2c1	-17	40	-1	-2	0	7	.	.
O=C(NCCSc1ccccc1)c1ccc(Br)cc1	6	10	1	5	27	-1	.	.
C(=N\Nc1nc2ccccc2[nH]1)/c1ccc2c(c1)OCO2	.	23	.	2	11	-21	.	.
CCc1ccc(NC(=O)c2cc(S(=O)(=O)N3CCCC3)c[nH]2)cc1	6	7	0	-1	5	2	.	.
CCOc1ccccc1NC(=O)CN(c1ccc(C)cc1)S(=O)(=O)c1c(C)noc1C	18	39	-5	-2	16	1	.	.
Cc1ccc(C2CC(=O)C(C=NCCN3CCN(CC(=O)Nc4cc(C)cc(C)c4)CC3)=C(O)C2)cc1 (centres undefined)	.	7	.	8.5*	-3	10	13	6
COc1ccc(Nc2nc(N)nc(CSC(=S)N3CCOCC3)n2)cc1	-8	-5	1	7.6*	-3	-3	83*	32*
C[C@H](NC(=O)C1CCN(C(=O)[C@@H]2CCCN2C(=O)OC(C)(C)C)CC1)C(=O)NCc1ccc(F)cc1	.	-3	.	0	.	-12	.	.
Cc1ccc(C)c(C(=O)Cn2ncc(Cl)c(Cl)c2=O)c1	10	24	-1	6	0	10	.	.
CCOc1cc(-c2nc3ccccc3s2)ccc1O	5	-9	-3	9.4*	1	2	99*	29*
N#Cc1cccc(NC(=O)c2cc(C3CCCCN3C(=O)c3cccs3)on2)c1 (centres undefined)	.	3	.	1	.	-4	.	.
COc1cc(C(=O)Oc2c(CN3CCOCC3)cc(Cl)c3cccnc23)cc(OC)c1OC	-13	42	-4	18*	14	29	-27	24*
C=CCSc1nc(N)c2c(C)c(C)sc2n1	-8	5	0	8.2*	3	2	55*	20*
COP(=O)(OC)OC(C(=O)c1ccccc1)c1ccccc1 (centres undefined)	.	0	.	.	.	.	.	.
SMILES	APJ antagonist	EBI2 block	APJ ag	GAA850 FXN act	CCR6 antag	CXCR6 block	GAA30 counter	FXN GAA850 conf
Cn1c(O)c(N=NC(=O)c2ccco2)c2ccccc21	-2	1	-2	8.4*	9	4	144*	38*
Cc1c(Cl)cccc1N=Cc1ccc([N+](=O)[O-])s1	-60	4	5	9.2*	1	7	6	6
COc1ccc(NS(=O)(=O)c2ccc(N/N=C/c3ccc(N4CCOCC4)cc3)c([N+](=O)[O-])c2)cc1	19	1	-2	-2	21	2	.	.
O=C(O)c1cccc(NC(=O)c2ccc3c(c2)C(=O)N(Cc2ccco2)C3=O)c1	6	-6	-2	-1	12	0	.	.
COc1ccc(-n2cc(-c3ccccc3)c3c(NCCCN4CCOCC4)ncnc32)cc1	-9	16	-2	-1	-4	3	.	.
Cc1ccc(-c2c3c(nc4sc(C(N)=O)c(N)c24)CCC3)cc1	8	-6	-6	-4	4	-1	.	.
CCOC(=O)c1cc2c(=O)n3ccccc3nc2n(CCOC)c1=NC(=O)C(C)(C)C	5	7	-2	10*	1	5	92*	35*
Nc1nc(SCc2ccc(Cl)cc2Cl)ns1	-7	3	-2	7.9*	5	-12	50*	15*
O=C(CC1CCCC1)N1CCN(S(=O)(=O)c2cccc(F)c2)CC1	.	6	.	1	4	-7	.	.
CC(C)(CNCc1ccccc1)NS(=O)(=O)c1ccc(Cl)cc1	-4	4	-3	-3	10	7	.	.
O=C(Cc1c(F)cccc1Cl)OCC(=O)c1ccc[nH]1	16	8	1	2	1	3	.	.
COC(=O)C(NC(=O)c1ccc(F)cc1)(Nc1ncc(S(=O)(=O)c2ccc([N+](=O)[O-])cc2)s1)C(F)(F)F (centres undefined)	-32	2	4	9.8*	25	9	21	14*
CCCCS/C(N)=N/N=C/c1ccccc1O	9	18	6	7.7*	17	12	110*	28*
COc1cc2nc(=S)n3[nH]c(CCn4nc(C)cc4C)nc3c2cc1OC	21	8	-2	19*	8	2	32*	17*
Cc1ccc2nc(NC(=O)COC(=O)c3ccc(Br)o3)sc2c1	6	2	-2	9.4*	-1	3	88*	28*
COCCn1c(C)cc(C(=O)Cn2nc(C(=O)O)c3ccccc3c2=O)c1C	-15	-3	-3	9.4*	16	-3	98*	35*
